The test system of data set [1] is MCF7. In words: Cytotoxicity against human HER2-deficient MCF7 cells expressing estrogen receptor after 48 hrs by MTT assay. Format: functional. The note with it: MCF7, 48 h. A digest of the protocol: (§1)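 Cells (HEK 293T, MCF-7, MDA-MB-231 from ATCC) seeded the day before in medium with serum, penicillin G, streptomycin and 2 mM L-glutamine. Compounds in DMSO, serially diluted in medium, final DMSO ≤0.5% (v/v), same in controls. 48 h at 37 °C, 5% CO2. MTT 3 h, formazan dissolved in DMSO, A570. Triplicates, ≥3 experiments. GI50 from % viable cells.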

The subject of data set [2] is MDA-MB-231. The experiment in a line: Cytotoxicity against human HER2/estrogen receptor-deficient MDA-MB-231 cells after 48 hrs by MTT assay. Format: functional. The note with it: MDA-MB-231, 48 h. Summed up: as §1
A short description of data set [3]: Cytotoxicity against HEK293T cells after 48 hrs by MTT assay. Format: cell-based, HEK-293T. The note with it: human. Summed up:
as §1

The test system of data set [4] is HEK-293T. The experiment in a line: Selectivity index, ratio of GI50 for HEK293T cells to GI50 for human HER2-deficient MCF7 cells. In kind it is functional.
Data set [5] can be described thus: Solubility of the compound at 100 uM. In kind it is physicochemical.

SMILES strings stand for the structures.

As to `O=C1Nc2ccc(Cl)cc2[C@]12[C@@H](c1ccccc1)C(c1ccccc1)=NN2c1ccccc1`, in data set [1], the GI50 stood at 37.7 µM. That is a double-digit micromolar value.

In data set [1], `O=C1Nc2ccccc2[C@]12CC(c1ccccc1)=NN2` yielded a GI50 of over 100 µM.

With `COc1ccc([C@H]2C(c3ccccc3)=NN(c3ccccc3)[C@]23C(=O)Nc2cc(Cl)ccc23)cc1`, the GI50 in data set [1] was over 100 µM.

Turning to `O=C1Nc2cc(Cl)ccc2[C@]12[C@@H](c1ccccc1)C(c1ccccc1)=NN2c1ccccc1`, the GI50 in data set [1] was 27.1 µM; in data set [2] it was over 50 µM. The same molecule displayed a GI50 at 48 h in data set [3] of over 50 µM. For the same molecule, the RatioGI50 in data set [4] is recorded as over 2. In addition, the solubility entry in data set [5] is “Insoluble”.

On to `O=C1Nc2cc(Br)ccc2[C@]12[C@@H](c1ccccc1)C(c1ccccc1)=NN2c1ccccc1`, for which the results for the concentration for 50% growth inhibition (GI50) in data set [1] and in data set [2] were 9.6 µM and 8.3 µM, respectively. Further, the 50% growth inhibitory concentration (GI50) at 48 h in data set [3] is 28.9 µM. Besides, the RatioGI50 in data set [4] is on record as 3.

With `CC(C)(C)C1=NN(c2ccccc2)[C@]2(C(=O)Nc3c(Cl)cccc32)[C@H]1c1ccccc1`, the figures for the GI50 in data set [1] and in data set [2] were 8.6 µM and 6.4 µM, respectively. In data set [3], this molecule yielded a GI50 at 48 h of 17.8 µM. For the same molecule, the RatioGI50 in data set [4] is 2.

Molecule `COc1ccc(C2=NN(c3ccccc3)[C@]3(C(=O)Nc4cc(Cl)ccc43)[C@H]2c2ccccc2)cc1` showed a concentration for 50% growth inhibition (GI50) in data set [1] of 42.6 µM.

With `COc1ccc(C2=NN(c3ccccc3)[C@]3(C(=O)Nc4cc(Br)ccc43)[C@H]2c2ccccc2)cc1`, the values for the GI50 in data set [1] and in data set [2] were 7 µM and 28.6 µM, respectively. This molecule registered a GI50 at 48 h in data set [3] of over 100 µM. The RatioGI50 in data set [4] was over 14.

As to `CC(C)(C)C1=NN(c2ccccc2)[C@]2(C(=O)Nc3cc(Br)ccc32)[C@H]1c1ccccc1`, the GI50 came out at 8.5 µM in data set [1] and 15 µM in data set [2]. For the same molecule, in data set [3], the GI50 at 48 h turned out to be 20.9 µM. Further, in data set [4], the RatioGI50 turned out to be 2.5.

Turning to `CC(C)(C)C1=NN(c2ccccc2)[C@]2(C(=O)Nc3cc(Cl)ccc32)[C@H]1c1ccccc1`, the concentration for 50% growth inhibition (GI50) in data set [1] was 21.7 µM; in data set [2], over 50 µM. The molecule further came in with a GI50 at 48 h in data set [3] of over 50 µM. For the same molecule, the RatioGI50 in data set [4] is reported as over 2. The solubility entry in data set [5] is recorded as “Insoluble”.

`O=C1Nc2ccc(Cl)cc2[C@]12CC(c1ccccc1)=NN2`: in data set [1], the GI50 was over 100 µM.

In turn, `COc1ccc(C2=NN(c3ccccc3)[C@]3(C(=O)Nc4ccc(Cl)cc43)[C@H]2c2ccccc2)cc1` displayed a GI50 in data set [1] of 33.9 µM.

As to `COc1ccc(C2=NN(c3ccccc3)[C@]3(C(=O)Nc4c(Cl)cccc43)[C@H]2c2ccccc2)cc1`, the values for the GI50 in data set [1] and in data set [2] were 11.5 µM and over 100 µM, respectively. Also, the GI50 at 48 h in data set [3] was over 100 µM. Besides, the RatioGI50 in data set [4] is listed as over 8.

Take `O=C1Nc2ccc(Br)cc2[C@]12CC(c1ccccc1)=NN2`: the 50% growth inhibitory concentration (GI50) in data set [1] was over 100 µM.

`O=C1Nc2ccccc2[C@]12[C@@H](c1ccccc1)C(c1ccccc1)=NN2c1ccccc1`: the 50% growth inhibitory concentration (GI50) in data set [1] was over 100 µM.

Take `O=C1Nc2ccc(Br)cc2[C@]12[C@@H](c1ccccc1)C(c1ccccc1)=NN2c1ccccc1`: the 50% growth inhibitory concentration (GI50) in data set [1] is 7.3 µM; in data set [2], over 100 µM. Besides, the GI50 at 48 h in data set [3] was over 100 µM. Besides, in data set [4], the RatioGI50 is over 13.

`O=C(c1ccccc1)[C@H]1C(c2ccccc2)=NN(c2ccccc2)[C@]12C(=O)Nc1ccc(Cl)cc12` returned a 50% growth inhibitory concentration (GI50) in data set [1] of over 100 µM.

Molecule `CCOC(=O)[C@H]1C(c2ccccc2)=NN(c2ccccc2)[C@]12C(=O)Nc1ccc(Cl)cc12` yielded a GI50 in data set [1] of over 100 µM.

These data come from ChEMBL document CHEMBL3232822, “Synthesis of novel spiropyrazoline oxindoles and evaluation of cytotoxicity in cancer cell lines” (Eur J Med Chem, 2014).
